The source made the active and inactive calls. The calls are words filed in the database; no cut-off is given here.
How the values were obtained:
[1] = Binding affinity to synthetic HTG21 telomere assessed as change in G-qudraplex DNA melting temperature at 1 uM by FRET method
[2] = Inhibition of amplification of synthetic HTG21 telomere assessed as G-quadruplex stabilization by PCR
How it was run: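 PCR stop assay with HTG21 and its partial complementary oligonucleotide (10 pmol each), 0.16 mM dNTP, 2.5 U Taq and test compound. Program: 94 °C for 3 min, then 30 cycles of 94/58/72 °C for 30 s each. Products run on 15% native PAGE and silver stained. IC50 taken from band optical density as 50% inhibition of PCR.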

[3] = Binding affinity to synthetic HTG21 telomere assessed as conversion of preformed hybrid-type G-quadruplex to antiparallel G-quadruplex structure at 5 uM in presence of K+ ions by CD spectroscopy
How it was run: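 CD on HTG21 at 5 µM strand in 10 mM Tris-HCl pH 7.4 with 100 mM KCl. Sample heated to 95 °C for 5 min, slowly cooled, held at 4 °C overnight. Titrated with 0–5 mol equiv compound. Scans from 230–450 nm at 25 °C, buffer baseline subtracted, at least three scans averaged.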

[4] = biological target: Telomerase reverse transcriptase (Homo sapiens, UniProt O14746); assay: Inhibition of telomerase in human MCF7 cells by cell-free telomerase repeat amplification protocol assay
How it was run: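 Modified TRAP using 100 ng of MCF-7 extract in 20 mM Tris-HCl pH 8.0 with 63 mM KCl, 1.5 mM MgCl2, 1 mM EGTA, 50 µM dNTPs, primers TSG4/TS/CXext/NT and a TSNT internal control. Compound or water added, 30 min elongation at 30 °C, then 30 PCR cycles. Read-out by 10% native PAGE with silver stain; TelIC50 from band optical density.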

[5] = Binding affinity to synthetic [d(T2AG3)] oligonucleotide assessed as increase in DNA melting temperature by NMR spectroscopy
How it was run: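 1H NMR thermal denaturation of d(T2AG3) at 0.5 mM in 90% H2O/10% D2O with 150 mM KCl and 25 mM potassium phosphate pH 7.0. Spectra recorded every 5 °C from 25–90 °C after 15 min equilibration at each step, Watergate water suppression.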

[6] = Binding affinity to synthetic [d(T2AG3)] oligonucleotide by NMR spectroscopy
How it was run: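 1H NMR titration at 25 °C of HPLC-purified d(T2AG3) at 0.5 mM in 90% H2O/10% D2O with 150 mM KCl and 25 mM potassium phosphate pH 7.0. Watergate water suppression; imino proton shifts monitored.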

CA46 [7] = assay: Induction of senescence in human CA46 cells at 0.06 uM administered continuously for 16 days by senescence-associated beta-galactosidase assay; format: functional, cell-based
How it was run: (§1)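 Cells were treated continuously with 0.06 µM ligand or 0.1% DMSO for 16 days. They were fixed in 2% formaldehyde/0.2% glutaraldehyde for 15 min at room temperature, washed in PBS, and stained overnight at 37 °C with 1 mg/mL X-Gal stain solution.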

CA46 [8] = assay: Cytotoxicity against human CA46 cell after 48 hrs by MTT assay; format: functional, cell-based; settings: CA46, 48 h
How it was run: (§2)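 MTT assay: cells seeded at 1.0 × 10^3 per well in RPMI-1640 with 10% FBS and exposed to a range of ligand concentrations for 48 h at 37 °C, 5% CO2. MTT added for 4 h, formazan dissolved in DMSO, OD read at 570 nm. Each dose run in triplicate; IC50 from mean OD versus concentration curves.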

HL-60 [9] = assay: Growth inhibition in human HL60 cells assessed as increase in population doubling time at 0.03 uM; format: functional, cell-based
How it was run: (§3)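 Long-term culture: 1.0 × 10^5 cells per flask with ligand at 0.03 or 0.06 µM, or 0.1% DMSO. Every 4 days cells were counted and reseeded at 1.0 × 10^5 with fresh treatment, for 16 days. Each point done three times.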

HL-60 [10] = assay: Growth inhibition in human HL60 cells at 0.06 uM after 12 days; format: functional, cell-based
How it was run: as §3

HL-60 [11] = assay: Decrease in telomere length in human HL60 cells at 0.06 uM after 16 days by telomeric restriction fragment length assay; format: functional, cell-based
How it was run: (§4)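 Cells were reseeded every 4 days with continuous compound or 0.1% DMSO for 16 days. Genomic DNA was cut with HinfI/RsaI and run on 0.8% agarose. It was then Southern blotted and probed with a DIG-labelled telomeric repeat probe, detected by anti-DIG alkaline phosphatase chemiluminescence to give TRF length.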

CA46 [12] = assay: Growth inhibition in human CA46 cells assessed as increase in population doubling time at 0.03 uM; format: functional, cell-based
How it was run: as §3

CA46 [13] = assay: Decrease in telomere length in human CA46 cells at 0.06 uM after 16 days by telomeric restriction fragment length assay; format: functional, cell-based
How it was run: as §4

HL-60 [14] = assay: Cytotoxicity against human HL60 cell after 48 hrs by MTT assay; format: functional, cell-based; settings: HL-60, 48 h
How it was run: as §2

HL-60 [15] = assay: Induction of senescence in human HL60 cells at 0.06 uM administered continuously for 16 days by senescence-associated beta-galactosidase assay; format: functional, cell-based
How it was run: as §1

HL-60 [16] = assay: Decrease in telomere length in human HL60 cells at 0.03 uM after 16 days by telomeric restriction fragment length assay; format: functional, cell-based
How it was run: as §4

CA46 [17] = assay: Growth inhibition in human CA46 cells at 0.06 uM after 12 days; format: functional, cell-based
How it was run: as §3

[18] = Binding affinity to synthetic HT7 oligonucleotide by competition dialysis method
How it was run: (§5)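 Competition dialysis, Tris-HCl 10 mM pH 7.4 with 100 mM NaCl. Each nucleic acid (0.5 mL, 45 µM monomeric unit) in a 1000 MWCO dialysis unit, all dialyzed together against a common ligand solution for 24 h at room temperature. DNA samples brought to 1% SDS. Total ligand in each tube and free ligand in dialysate read by absorbance (425 or 415 nm). Bound = total − free.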

[19] = Binding affinity to synthetic Pu27 oligonucleotide by competition dialysis method
How it was run: as §5

[20] = Binding affinity to synthetic HTG21 telomere by competition dialysis method
How it was run: as §5

Sequence of Telomerase reverse transcriptase (O14746 whole entry): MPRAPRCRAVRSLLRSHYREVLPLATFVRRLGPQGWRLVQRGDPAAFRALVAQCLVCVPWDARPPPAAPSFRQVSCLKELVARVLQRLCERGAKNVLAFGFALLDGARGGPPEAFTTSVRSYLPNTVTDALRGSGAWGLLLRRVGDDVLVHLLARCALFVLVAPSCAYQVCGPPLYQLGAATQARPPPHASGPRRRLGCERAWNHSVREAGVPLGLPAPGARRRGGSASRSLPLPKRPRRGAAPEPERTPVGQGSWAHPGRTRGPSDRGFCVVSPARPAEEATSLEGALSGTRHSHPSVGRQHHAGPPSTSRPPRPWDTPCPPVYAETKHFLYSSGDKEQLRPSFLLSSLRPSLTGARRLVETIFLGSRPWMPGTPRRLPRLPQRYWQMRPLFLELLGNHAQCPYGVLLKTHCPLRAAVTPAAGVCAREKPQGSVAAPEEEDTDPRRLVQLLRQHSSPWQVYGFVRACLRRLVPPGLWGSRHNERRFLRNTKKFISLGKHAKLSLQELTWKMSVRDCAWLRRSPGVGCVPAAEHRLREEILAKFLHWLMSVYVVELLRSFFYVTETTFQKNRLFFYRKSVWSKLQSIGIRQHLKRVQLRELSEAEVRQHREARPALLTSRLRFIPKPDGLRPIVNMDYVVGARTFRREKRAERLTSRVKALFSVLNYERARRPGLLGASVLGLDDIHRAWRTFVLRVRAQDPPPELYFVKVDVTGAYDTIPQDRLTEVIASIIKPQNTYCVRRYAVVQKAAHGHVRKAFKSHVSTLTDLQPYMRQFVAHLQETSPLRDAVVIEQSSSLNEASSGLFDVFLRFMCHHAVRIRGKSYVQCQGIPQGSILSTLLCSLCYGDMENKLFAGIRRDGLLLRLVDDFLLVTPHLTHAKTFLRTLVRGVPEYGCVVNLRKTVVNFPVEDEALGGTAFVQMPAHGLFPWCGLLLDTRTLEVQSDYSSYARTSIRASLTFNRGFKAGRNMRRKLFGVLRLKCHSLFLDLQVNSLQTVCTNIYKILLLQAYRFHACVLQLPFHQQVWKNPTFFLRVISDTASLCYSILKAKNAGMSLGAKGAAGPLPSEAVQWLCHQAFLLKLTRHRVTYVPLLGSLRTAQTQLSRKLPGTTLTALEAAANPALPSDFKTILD

SMILES | ΔTm [1] [°C] | IC50 [2] [µM] | Activity [3] | IC50 [4] [nM] | further results
CN(C)CCCNc1c2ccccc2nc2c1[nH]c1ccccc12 | 9 | > 20 | – | 630 | –
CN(C)CCNc1c2ccccc2[n+](C)c2c1oc1ccccc12 | 11 | 11.5 | Active | – | –
C[n+]1c2ccccc2c(NCCN2CCOCC2)c2[nH]c3ccccc3c21 | 10 | > 20 | Active | – | –
C[n+]1c2ccccc2c(NCCCO)c2[nH]c3ccccc3c21 | 7 | > 20 | Active | – | –
C[n+]1c2ccccc2c(NCCO)c2oc3ccccc3c21 | 4 | > 20 | Active | – | –
CN(C)CCCNc1c2ccccc2[n+](C)c2c1oc1ccccc12 | 14 | 6.1 | Active | 370 | –
C[n+]1c2ccccc2c(NCCN2CCOCC2)c2oc3ccccc3c21 | 9 | > 20 | Active | – | –
CCN(CC)CCNc1c2ccccc2[n+](C)c2c1oc1ccccc12 | 12 | 13 | Active | – | –
C[n+]1c2ccccc2c(NCCCO)c2oc3ccccc3c21 | 10 | > 20 | Active | – | –
C[n+]1c2ccccc2c(NCCCN2CCOCC2)c2[nH]c3ccccc3c21 | 12 | > 20 | Active | – | –
CN(C)CCNc1c2ccccc2[n+](C)c2c1[nH]c1ccccc12 | 13 | 10.3 | Active | – | –
C[n+]1c2ccccc2c(NCCCN2CCOCC2)c2oc3ccccc3c21 | 13 | 18 | Active | – | –
C[n+]1c2ccccc2c(NCCO)c2[nH]c3ccccc3c21 | 5 | > 20 | Active | – | –

The next lines start with results.

ΔTm [1] [°C] | IC50 [2] [µM] | Activity [3] | IC50 [4] [nM] | SMILES | further results
12 | 12 | Active | – | CCN(CC)CCNc1c2ccccc2[n+](C)c2c1[nH]c1ccccc12 | –
19 | 5.1 | Active | 160 | CCN(CC)CCCNc1c2ccccc2[n+](C)c2c1[nH]c1ccccc12 | –
15 | 9 | Active | 400 | CN(C)CCCNc1c2ccccc2[n+](C)c2c1[nH]c1c(F)cc(F)cc12 | –
11 | > 20 | Active | – | CN(C)CCNc1c2ccccc2[n+](C)c2c1[nH]c1c(F)cc(F)cc12 | –
15 | 5.5 | Active | 270 | CCN(CC)CCCNc1c2ccccc2[n+](C)c2c1[nH]c1c(F)cc(F)cc12 | –
12 | 18 | Active | – | CCN(CC)CCNc1c2ccccc2[n+](C)c2c1[nH]c1ccc(F)cc12 | –
11 | 15 | Active | – | CCN(CC)CCNc1c2ccccc2[n+](C)c2c1[nH]c1c(F)cc(F)cc12 | –
14 | 8 | Active | 310 | CN(C)CCCNc1c2ccccc2[n+](C)c2c1[nH]c1ccc(F)cc12 | ΔTm [5]: 25 °C; Activity [6]: Active; Activity (CA46 [7]): Active; IC50 (CA46 [8]): 1360 nM; Activity (HL-60 [9]): Active; Activity (HL-60 [10]): Active; Activity (HL-60 [11]): Active; Activity (CA46 [12]): Active; Activity (CA46 [13]): Active; IC50 (HL-60 [14]): 1210 nM; Activity (HL-60 [15]): Active; Activity (HL-60 [16]): Active; Activity (CA46 [17]): Active
17 | 4.5 | Active | 220 | CN(C)CCCNc1c2ccccc2[n+](C)c2c1[nH]c1ccccc12 | Activity [18]: Active; Activity [19]: Active; Activity [20]: Active
18 | 5 | Active | 200 | CCN(CC)CCCNc1c2ccccc2[n+](C)c2c1[nH]c1ccc(F)cc12 | –
15 | 5.7 | Active | – | CCN(CC)CCCNc1c2ccccc2[n+](C)c2c1oc1ccccc12 | –
14 | 13 | Active | – | CN(C)CCNc1c2ccccc2[n+](C)c2c1[nH]c1ccc(F)cc12 | –
